Experimental data taken from ChEMBL document CHEMBL2413000, “Control of the intracellular levels of prostaglandin E₂ through inhibition of the 15-hydroxyprostaglandin dehydrogenase for wound healing” (Bioorg Med Chem, 2013).
The source made the active and inactive calls. No cut-off for these calls is given here.

The compounds below were run against T1, 15-hydroxyprostaglandin dehydrogenase [NAD(+)] (Homo sapiens) (UniProt P15428) (assay: Inhibition of 15-PGDH in IL-1beta-stimulated human A549 cells assessed as increase in PGE2 level after 5 hrs by enzyme immunoassay). Settings: not given.
T1 sequence (whole entry): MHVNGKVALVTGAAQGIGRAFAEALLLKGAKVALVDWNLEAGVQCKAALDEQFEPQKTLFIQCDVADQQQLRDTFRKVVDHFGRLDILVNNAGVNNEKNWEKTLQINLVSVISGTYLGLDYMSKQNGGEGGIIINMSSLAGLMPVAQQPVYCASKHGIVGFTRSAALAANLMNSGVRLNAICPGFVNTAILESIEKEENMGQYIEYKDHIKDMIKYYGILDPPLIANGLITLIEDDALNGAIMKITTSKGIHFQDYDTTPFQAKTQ
Assay type: cell-based
Summary of the method: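 IL-1β-stimulated A549 cells (RPMI, 10% heat-inactivated FBS, 5% CO₂, 37 °C) exposed to inhibitors at various concentrations for 5 h. PGE₂ in the collected medium quantified by enzyme immunoassay.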

| inhibition | SMILES |
| --- | --- |
| Dose-dependent effect | O=C1N=C(O)S/C1=C\c1ccc(OCc2ccccc2)c(Cl)c1 |
| Dose-dependent effect | O=C1N=C(O)S/C1=C\c1ccc(OCCc2ccccc2)c(Cl)c1 |
| Dose-dependent effect | O=C1N=C(O)S/C1=C\c1ccc(OCCCc2ccccc2)c(Cl)c1 |
| Dose-dependent effect | O=C1N=C(O)S/C1=C\c1ccc(OCCCCc2ccccc2)c(Cl)c1 |

The compounds below were run against T2, 15-hydroxyprostaglandin dehydrogenase [NAD(+)] (Homo sapiens, UniProt P15428) (assay: Inhibition of human GST-fused 15-PGDH expressed in Escherichia coli BL21 using PGE2 as substrate assessed as formation of NADH by fluorescence spectrophotometric analysis). Settings: not given.
T2 sequence (P15428 whole entry): T1 sequence (whole entry)
Summary of the method: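 GST-tagged 15-PGDH from pGEX-2T in E. coli BL-21 LysS, IPTG-induced 12 h at 25 °C, glutathione-Sepharose purified. Triplicates per concentration; IC50 derived.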

| IC50 [nM] | SMILES |
| --- | --- |
| 165 | O=C1NC(=O)/C(=C/c2ccc(OCC3CC4CCC3C4)c(Cl)c2)S1 (stereo unspecified) |
| 264 | O=C1NC(=O)/C(=C/c2ccc(OC(=O)c3cccs3)c(Cl)c2)S1 |
| 9 | O=C1NC(=O)/C(=C/c2ccc(OCC3CCC3)c(Cl)c2)S1 |
| 42 | O=C1NC(=O)/C(=C/c2ccc(OCCC3CCCC3)cc2Cl)S1 |
| 4440 | O=C1NC(=O)/C(=C/c2ccc(OCCc3ccccn3)c(Cl)c2)S1 |
| 930 | O=C1NC(=O)/C(=C/c2ccc(OCc3ccc([N+](=O)[O-])cc3)c(Cl)c2)S1 |
| 59 | O=C1NC(=O)/C(=C/c2ccc(Oc3cccc(/C=C/[N+](=O)[O-])c3)c(Cl)c2)S1 |
| 1050 | CC(C)OCCOc1ccc(/C=C2\SC(=O)NC2=O)c(Cl)c1 |
| 13 | O=C1N=C(O)S/C1=C\c1ccc(OCCC2CCCCC2)cc1Cl |
| 2080 | CCc1ccc(CCOc2ccc(/C=C3\SC(=O)NC3=O)cc2Cl)nc1 |
| 20 | O=C1NC(=O)/C(=C/c2ccc(OCCOC3CCCCC3)c(Cl)c2)S1 |
| 4540 | O=C1NC(=O)/C(=C/c2ccc(OCc3ccc([N+](=O)[O-])cc3)cc2Cl)S1 |

Continued, compound first:

| SMILES | IC50 [nM] |
| --- | --- |
| O=C1NC(=O)/C(=C/c2ccc(OCCOC3CCCCC3)cc2Cl)S1 | 211 |
| O=C1NC(=O)/C(=C/c2ccc(OCc3ccc4c(c3)OCO4)c(Cl)c2)S1 | 193 |
| CC(Oc1ccc(/C=C2\SC(=O)NC2=O)cc1Cl)C1CC1 (stereo unspecified) | 132 |
| O=C1NC(=O)/C(=C/c2ccc(Oc3cccc4c3CCCC4=O)c(Cl)c2)S1 | 71 |
| O=C1NC(=O)/C(=C/c2ccc(OCCc3ccc([N+](=O)[O-])o3)c(Cl)c2)S1 | 123 |
| C=C(C)C1CCC(COc2ccc(/C=C3\SC(=O)NC3=O)cc2Cl)CC1 (stereo unspecified) | 75 |
| O=C1NC(=O)/C(=C/c2ccc(Oc3cccc([N+](=O)[O-])c3)c(Cl)c2)S1 | 100 |
| Cc1ncsc1CCOc1ccc(/C=C2\SC(=O)NC2=O)cc1Cl | 5170 |
| O=C1NC(=O)/C(=C/c2ccc(OCC3CCCC3)c(Cl)c2)S1 | 11 |
| O=C1NC(=O)/C(=C/c2ccc(OCCCCc3ccccc3)cc2Cl)S1 | 81 |

The compounds below were run on HaCaT (assay: Wound healing activity in scratch made human HaCaT cells at 5 uM after 48 hrs by inverted microscopic analysis relative to control). Settings: not given.
Assay type: functional, cell-based
Summary of the method: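 HaCaT cells plated at ca. 5×10^5 per well in DMEM with 10% FBS and 10 µg/mL mitomycin, 37 °C, 5% CO₂, grown to ca. 80% confluence. Monolayer scratched with a 200 µL pipette tip, then incubated with 5 µM test agent; 1 ng TGF-β1 as positive control. Wound width imaged by inverted microscope at wounding and after 48 h, compared with untreated control.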

| SMILES | Activity |
| --- | --- |
| O=C1N=C(O)S/C1=C\c1ccc(OCCc2ccccc2)c(Cl)c1 | Active |

What follows are compounds tested against T1, 15-hydroxyprostaglandin dehydrogenase [NAD(+)] (Homo sapiens) (assay: Inhibition of 15-PGDH in IL-1beta-stimulated human A549 cells assessed as increase in PGE2 level at 5 uM after 5 hrs by enzyme immunoassay relative to control). Settings: in the assay text read “after 12 hrs” for “after 5 hrs”.
Assay type: cell-based
Summary of the method: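 A549 cells seeded at 5×10^5 per well, incubated overnight in RPMI with FBS and antibiotic at 37 °C, 5% CO₂, then treated with inhibitor at 5 μM. Medium collected (text gives 5 h in one passage, 12 h in methods). PGE₂ measured by kit enzyme immunoassay and compared with untreated control. Three independent experiments.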

| inhibition | SMILES |
| --- | --- |
| Active | O=C1N=C(O)S/C1=C\c1ccc(OCc2ccccc2)c(Cl)c1 |
| Active | O=C1N=C(O)S/C1=C\c1ccc(OCCCc2ccccc2)c(Cl)c1 |
| Active | O=C1N=C(O)S/C1=C\c1ccc(OCCCCc2ccccc2)c(Cl)c1 |

These compounds were tested against T1, 15-hydroxyprostaglandin dehydrogenase [NAD(+)] (Homo sapiens) (assay: Inhibition of 15-PGDH in IL-1beta-stimulated human A549 cells assessed as increase in PGE2 level at 5 uM after 12 hrs by enzyme immunoassay relative to control). Settings: not given.

| fold change (FC) | SMILES |
| --- | --- |
| 5 | O=C1N=C(O)S/C1=C\c1ccc(OCCc2ccccc2)c(Cl)c1 |
